Measured values taken from the RNAGym collection of RNA variant scans (doi:10.1126/science.aae0568).
Fewer inactive variants are shown than the library holds.

B1: tRNA (parent)
chain: GUUCCGUUGGCGUAAUGGUAACGCGUCUCCCUCCUAAGGAGAAGACUGCGGGUUCGAGUCCCGUACGGAACG

Variants of: B1
Assay: yeast fitness relative to wild type (ratio to wild type); higher = fitter; tRNA-Arg(CCU), competitive growth, 37 C, YPD
Procedure, shortened: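 A pool of Saccharomyces cerevisiae strains, each with a tRNA-Arg(CCU) gene variant at the native genomic locus, was competed in YPD at 37°C for 24 hours across six parallel replicates. The variants had been chemically synthesised at a 3% per-site mutation rate over 69 sites, and gene amplicons before and after competition were read by 100-nucleotide paired-end sequencing. Darwinian fitness relative to wild type rested on changes in genotype frequencies. Genotypes required ≥ 100 starting reads, and estimates < 0.5 were set to 0.5.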

Variant	yeast fitness
GUUCCGUUGGCGUAAUGGUAACGCGUAUCCCUCCUACGGAGAGGACUGCGGGUUGGAGUCCCGUACGGAACG [C27A A37C A43G C55G]	≤ 0.5
GUUCCGUUGGCGUAAUGGUAACGCGUAUCCCUCCUUAGGAGAAGACUGCGGGUUCGAGUCCCGUACGGAACG [C27A A36U]	0.802
GUUCCGUUGGCGUAAUGGUAACGCGUAUCCCUCCUGAGGAGAAGAAUGCACGUUCGAGUCCCGUACGGAACG [C27A A36G C46A G50A G51C]	≤ 0.5
GUUCCGUUGGCGUAAUGGUAACGCGGCUCCCUCCUAAGGAGAAAACUGCGGGUUCGAGUCCCGUACGGAACG [U26G G44A]	0.87
GUUCCGUUGGCGUAAUGGUAACGCGGCUCCUUCCUAAGGAGAAGACUGCGGGUUCGAGUCCUGUACGGAACG [U26G C31U C62U]	0.695
GUUCCGUUGGCGUAAUGGUAACGCGUAUCCCUCCUAAGGAGCAGACUGCGGGUUCGAGUUCCGUACGGAACG [C27A A42C C60U]	≤ 0.5
GUUCCGUUGGCGUAAUGGUAACGCGGCUCCUUCCUAAGGAGAAGACUGCGGGUACGAGUCCCGUACGGAACG [U26G C31U U54A]	0.569
GUUCCGUUGGCGUAAUGGUAACGCGGCUCCCUCCUAAGGAGAACACUGCGGGUUCGAAUCCCGUACGCAACG [U26G G44C G58A G68C]	0.529
GUUCCGUUGGCGUAAUGGUAACGCGUAUCCCUCCUCAGGAGUAGACUGCGGGUUCGAGUCCCGGACGGAACG [C27A A36C A42U U64G]	≤ 0.5
GUUCCGUUGGCGUAAUGGUAACGCGGCUCCCUCCUAAGGAGAAGACUGCGGGUUCGAGUACCGUACGGAACG [U26G C60A]	0.593
GUUCCGUUGGCGUAAUGGUAACGCGGCUCCCUCCUAAGGAGAAGACUGCGGGUUCGAGUCCCGUACAGAACG [U26G G67A]	0.81
GUUCCGUUGGCGUAAUGGUAACGCGUAUCCCUCCUUUGGAGAAGACUGCGGGUUCGAGUCCCGUGCGGAACG [C27A A36U A37U A65G]	≤ 0.5
GUUCCGUUGGCGUAAUGGUAACGCGGCUCCGUCCUUAGGAAAAGCCUGCGGGUUCGAGUCCCGUACGGAACG [U26G C31G A36U G41A A45C]	≤ 0.5
GUUCCGUUGGCGUAAUGGUAACGCGGCUCCCUCCUAAGAAGAAGAGUGCGGGUUCGAGUCCCGUACGAAACG [U26G G39A C46G G68A]	0.522
GUUCCGUUGGCGUAAUGGUAACGCGUAUCCCUCCUAAGGGGAAGAGUGCGGGUUCGAGUCCGGUACGGAACG [C27A A40G C46G C62G]	0.687
GUUCCGUUGGCGUAAUGGUAACGCGUAUCCCUCCUAAGGAGCAGACUGCGGGUUCGAGUCCCGUACGGAACG [C27A A42C]	0.751
GUUCCGUUGGCGUAAUGGUAACGCGUAUCCCUCCUAAGGAGGAGACUGCGGGUUCGAGUCCCGUACGGAACG [C27A A42G]	0.791
GUUCCGUUGGCGUAAUGGUAACGCGUAUCCCUCCUAAGGAGAGGACUGCGGGUUCGAGUCCCGUACGGAACG [C27A A43G]	0.778
GUUCCGUUGGCGUAAUGGUAACGCGUAUCCCUCCUAAGGAGACGACUGCGGGUUCGAGUCCCGUACGGAACG [C27A A43C]	0.939

Variant	yeast fitness
GUUCCGUUGGCGUAAUGGUAACGCGGCUCCCUCCUAAGGAGAAAACUGCGGGUUCGAGUCCCGUACGGUACG [U26G G44A A69U]	0.673
GUUCCGUUGGCGUAAUGGUAACGCGUAUCCCUCCUCAGGGGAAGACUGCGGGUUCGAGUCCAGUACGGAACG [C27A A36C A40G C62A]	≤ 0.5
GUUCCGUUGGCGUAAUGGUAACGCGGCUCCCUCUUAAGGAGAAGACUGAGAGUUCGAGUCCCGUACGGUACG [U26G C34U C49A G51A A69U]	≤ 0.5
GUUCCGUUGGCGUAAUGGUAACGCGGCUCCCUCCUAAGGAGAAGACUGCGGGUUGGAGUCCCGUCCGGAUCG [U26G C55G A65C A70U]	≤ 0.5
GUUCCGUUGGCGUAAUGGUAACGCGGCUCCCUCCUAAGGAGAAGACUGCGGGUUCAAGUCCCGUACAGAACG [U26G G56A G67A]	0.529
GUUCCGUUGGCGUAAUGGUAACGCGGCUCCUUCCUAAGGAGAAGACUGCGGGUUCGAGUCCCGUACGGAACG [U26G C31U]	1.02
GUUCCGUUGGCGUAAUGGUAACGCGGCUCCCACCUAAGGAGAAGACUGCGAGUUCGAGUCCCGUACGGAACG [U26G U32A G51A]	≤ 0.5
GUUCCGUUGGCGUAAUGGUAACGCGGCUCCCUCCUAAGCAGAAGACUGCGGGUUCGAAUCCCGUAUGGAACG [U26G G39C G58A C66U]	≤ 0.5
GUUCCGUUGGCGUAAUGGUAACGCGGCUCCCUCUUAAGGGGAAGACUGCGAGUUCGAGUCCCGUACGGAACG [U26G C34U A40G G51A]	≤ 0.5
GUUCCGUUGGCGUAAUGGUAACGCGUAUCCCUCCUAAGGAGACGACUGCGGGUUCGAGUACCGUACGGAACG [C27A A43C C60A]	≤ 0.5
GUUCCGUUGGCGUAAUGGUAACGCGGCUCCCUCCUAAGGAGAAGACUGCGGGUUCGAGUCUCGUACGGAACG [U26G C61U]	0.864
GUUCCGUUGGCGUAAUGGUAACGCGGCUCCCUCCUAAGGAGAAGACUGCGGGUUCGAGUCCCGUAGGGAACG [U26G C66G]	0.677
GUUCCGUUGGCGUAAUGGUAACGCGGCUCCCUCCUAAGGAGAAGACUGCGGGUUCGAGUCUCCUGCGGAACG [U26G C61U G63C A65G]	0.799
GUUCCGUUGGCGUAAUGGUAACGCGGCUCCCACCUAAGGAGAAGACUGCGGGUUCGAGUCCCAUACGGAACG [U26G U32A G63A]	≤ 0.5
GUUCCGUUGGCGUAAUGGUAACGCGGCUCCCUGGUAAGGUGAAGACUGCGGGUUCGAGUCCCGUACGAAACG [U26G C33G C34G A40U G68A]	≤ 0.5
GUUCCGUUGGCGUAAUGGUAACGCGUAUCCCUCCUAAGGAGCAGACUGCGGGUUCGGGUCCCGUACGGAACG [C27A A42C A57G]	≤ 0.5
GUUCCGUUGGCGUAAUGGUAACGCGGCUCCCUCCAAAGGAAAAGAUUGCGGGUUCGAGUCCCGUACGAAACG [U26G U35A G41A C46U G68A]	≤ 0.5
GUUCCGUUGGCGUAAUGGUAACGCGGCUCCCUCUUAAGGAGAACACUGCGGGUUCAAGUCCCGUACGGAACG [U26G C34U G44C G56A]	≤ 0.5
